{"source": "the EternaBench riboswitch data", "key": {"[1]": {"test_system": "MS2 coat protein", "experiment": "apparent Kd, MS2 coat protein; higher = weaker binding; RNA-MaP array; tryptophan 2.4 mM where present", "method_in_brief": "(§1)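 The apparent Kd is the median of filtered binding-curve fits, one per cluster, to green signal normalised to red-channel RNA signal and control-cluster median Fmax. The clusters were on Illumina sequencing chips, and stalled E. coli RNA polymerase had transcribed the designs on them. Titration used SNAP-549-labelled MS2 coat protein from 0.7 or 1.5 nM, doubling to 3 µM, without and then with constant ligand, in 100 mM Tris-HCl pH 7.5, 80 mM KCl, 4 mM MgCl2, BSA, DTT, yeast tRNA and Tween-20.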"}, "[2]": {"test_system": "MS2 coat protein", "experiment": "apparent Kd, MS2 coat protein; higher = weaker binding; RNA-MaP array; theophylline 2 mM where present", "method_in_brief": "as §1"}, "[3]": {"settings": "designed as: ON switch for tryptophan, no ligand"}, "[4]": {"settings": "ligand present: tryptophan, designed as: ON switch for tryptophan"}, "[5]": {"settings": "designed as: OFF switch for tryptophan, no ligand"}, "[6]": {"settings": "ligand present: tryptophan, designed as: OFF switch for tryptophan"}, "[7]": {"settings": "designed as: OFF switch for theophylline, no ligand"}, "[8]": {"settings": "ligand present: theophylline, designed as: OFF switch for theophylline"}, "[9]": {"settings": "designed as: ON switch for theophylline, no ligand"}, "[10]": {"settings": "ligand present: theophylline, designed as: ON switch for theophylline"}}}
{"sequence": "UUUGGCGGCGAUCUGGGUUUACCAGAUCGGCGAGGACCGGUACGGCCGCCACUCGUGUUUCUUUGACAUGAGGAUCACCCAUGUA", "values": [{"measurement": "apparent Kd", "setting": "[1]; [3]", "value": 62.5, "unit": "nM"}, {"measurement": "apparent Kd", "setting": "[1]; [4]", "value": 39.1, "unit": "nM"}]}
{"sequence": "UGUCGUAGACAUGAGGAUCACCCAUGUCCACGAGGACCGGUACGGCCGCCACUCGGGAUAUAAACCGUUACGGGUGGGUGGUGUU", "values": [{"measurement": "apparent Kd", "setting": "[1]; [5]", "value": 18.8, "unit": "nM"}, {"measurement": "apparent Kd", "setting": "[1]; [6]", "value": 37.3, "unit": "nM"}]}
{"sequence": "AAACAUGAGGAUCACCCAUGUUGAGGAUCACGAGGACCGGUACGGCCGCCACUCGACAUGAGGAUCACCCAUGUGAGGAUCACCC", "values": [{"measurement": "apparent Kd", "setting": "[1]; [3]", "value": 175, "unit": "nM"}, {"measurement": "apparent Kd", "setting": "[1]; [4]", "value": 174, "unit": "nM"}]}
{"sequence": "GCGGAAUAAUCGGCCGCCACUAUGAUAUAGGAAACUAUAACAUGAGGAUCACCCAUGUAUCCUCAUAGGACCGGGAUUAAAACGC", "values": [{"measurement": "apparent Kd", "setting": "[1]; [3]", "value": 105, "unit": "nM"}, {"measurement": "apparent Kd", "setting": "[1]; [4]", "value": 24.8, "unit": "nM"}]}
{"sequence": "ACGUAGAAGUCGGCCGCCACUGAUUUCAUGUUCAACAUGAGGAUCACCCAUGUACCUUAUGUUAACAGGACCGGGACGUAUACGA", "values": [{"measurement": "apparent Kd", "setting": "[1]; [3]", "value": 298, "unit": "nM"}, {"measurement": "apparent Kd", "setting": "[1]; [4]", "value": 55, "unit": "nM"}]}
{"sequence": "AAUGUAUGGCACAUGAGGAUCACCCAUGUGCGAGGACCGGUACGGCCGCCACUCGGUCCUGGGAUCUUAUUACUAUACAUUAAUG", "values": [{"measurement": "apparent Kd", "setting": "[1]; [5]", "value": 11.6, "unit": "nM"}, {"measurement": "apparent Kd", "setting": "[1]; [6]", "value": 24, "unit": "nM"}]}
{"sequence": "GGUUACUCUACGGCCGCCACUGAUUAAUUAUAAACCUGUACAUAAACAUGAGGAUCACCCAUGUACAGGACCGGGUAGUGUAACC", "values": [{"measurement": "apparent Kd", "setting": "[1]; [3]", "value": 37.8, "unit": "nM"}, {"measurement": "apparent Kd", "setting": "[1]; [4]", "value": 26.8, "unit": "nM"}]}
{"sequence": "CGCAACAUGAGGAUCACCCAUGUAAUGACGCGAGGACCGGUACGGCCGCCACUCGCCUGGCAGUGAGCGCAUGCGGCCUGGGUAU", "values": [{"measurement": "apparent Kd", "setting": "[1]; [5]", "value": 11.1, "unit": "nM"}, {"measurement": "apparent Kd", "setting": "[1]; [6]", "value": 12.2, "unit": "nM"}]}
{"sequence": "AAUUCCGGGUCGGCCGCCACUGAUAUGGCGAGUCCUCGAACUUACAUGAGGAUCACCCAUGUAAACAGGACCGGGACCGCAUGGG", "values": [{"measurement": "apparent Kd", "setting": "[1]; [5]", "value": 18.5, "unit": "nM"}, {"measurement": "apparent Kd", "setting": "[1]; [6]", "value": 49.1, "unit": "nM"}]}
{"sequence": "UUAUAAGUACCGGUCCUCAGAUCCUCAUGACGAGGACCGGUACGGCCGCCACUCGAAACAUGAGGAUCACCCAUGUAAUAACAUC", "values": [{"measurement": "apparent Kd", "setting": "[1]; [5]", "value": 19.6, "unit": "nM"}, {"measurement": "apparent Kd", "setting": "[1]; [6]", "value": 20.7, "unit": "nM"}]}
{"sequence": "CCUAUGCAGUCGGCCGCCACUGAGUCCUCAAUAAUAAAUUAAUAUACAUGAGGAUCACCCAUGUACAGGACCGGGACUGUAUAGG", "values": [{"measurement": "apparent Kd", "setting": "[1]; [5]", "value": 205, "unit": "nM"}, {"measurement": "apparent Kd", "setting": "[1]; [6]", "value": 167, "unit": "nM"}]}
{"sequence": "CACAAUUUGUCGGCCGCCACUAAGGUAACUUUUCUCACAUGAGGAUCACCCAUGUGCCCGAAACUUAGGACCGGGAUAAUGGGUG", "values": [{"measurement": "apparent Kd", "setting": "[1]; [3]", "value": 82.4, "unit": "nM"}, {"measurement": "apparent Kd", "setting": "[1]; [4]", "value": 45.3, "unit": "nM"}]}
{"sequence": "CCUAUGCAGUCGGCCGCCACUGAACAUGAGGAUCACCCAUGUAAUUAAAAUUAUGAUCCUGAAAUCAGGACCGGGACUGUAUAGG", "values": [{"measurement": "apparent Kd", "setting": "[1]; [5]", "value": 218, "unit": "nM"}, {"measurement": "apparent Kd", "setting": "[1]; [6]", "value": 85.4, "unit": "nM"}]}
{"sequence": "GGUCUCUGGAGCGAUACCAGCUUGAGUGUACUGGCCAGGUACAUGAGGAUCACCCAUGUAAGCCCUUGGCAGCGCUGCAGAGACC", "values": [{"measurement": "apparent Kd", "setting": "[2]; [7]", "value": 10.1, "unit": "nM"}, {"measurement": "apparent Kd", "setting": "[2]; [8]", "value": 29.1, "unit": "nM"}]}
{"sequence": "AGCAACUAGUCGGCCGCCACUCAUAUUACAUGAGGAUCACCCAUGUAUACAUGGUUGUUAUAUUUGAGGACCGGGACAGUUGCAU", "values": [{"measurement": "apparent Kd", "setting": "[1]; [3]", "value": 70.4, "unit": "nM"}, {"measurement": "apparent Kd", "setting": "[1]; [4]", "value": 38.1, "unit": "nM"}]}
{"sequence": "AAACAUGACAUGGAUACCAGACACAUGAGGAUCACCCAUGUUGAGGAUCACCCAUGUCCCGUCCCUUGGCAGCCAGCAUGAGGAU", "values": [{"measurement": "apparent Kd", "setting": "[2]; [7]", "value": 9.49, "unit": "nM"}, {"measurement": "apparent Kd", "setting": "[2]; [8]", "value": 10.2, "unit": "nM"}]}
{"sequence": "AUAACAUGAGGAUCACCCAUGUAGAGUGAUACCAGACUACGUAAUGUCCCUUGGCAGCACAAGUAAAGUUACGAAUAUUGAUAGA", "values": [{"measurement": "apparent Kd", "setting": "[2]; [9]", "value": 192, "unit": "nM"}, {"measurement": "apparent Kd", "setting": "[2]; [10]", "value": 51.5, "unit": "nM"}]}
{"sequence": "GAUGAACUAUUCGAUACCAGACUACAUGAGGAUCACCCAUGUGUGUCAAUUUCUCAGUCAGUCCCUUGGCAGCGAAUAGUUUAUC", "values": [{"measurement": "apparent Kd", "setting": "[2]; [7]", "value": 38.2, "unit": "nM"}, {"measurement": "apparent Kd", "setting": "[2]; [8]", "value": 54.3, "unit": "nM"}]}
{"sequence": "AGCCCUGUACUAGAUACCAGCUACAUGAGGAUCACCCAUGUGCGUCAAGACUGACUGUGUAGCCCUUGGCAGCUGCUCGCAUGUA", "values": [{"measurement": "apparent Kd", "setting": "[2]; [7]", "value": 22.1, "unit": "nM"}, {"measurement": "apparent Kd", "setting": "[2]; [8]", "value": 32.2, "unit": "nM"}]}
{"sequence": "GGUGGGACUUGUGAUACCAGCCUAAUUCUAAACGAAUUGCACAUGAGGAUCACCCAUGUCGGCCCUUGGCAGCAUGAGUAUUUAU", "values": [{"measurement": "apparent Kd", "setting": "[2]; [9]", "value": 114, "unit": "nM"}, {"measurement": "apparent Kd", "setting": "[2]; [10]", "value": 36.8, "unit": "nM"}]}
{"sequence": "GGCCGGUGCGCUUUGAAGCGACGGCGUGAUACCAGAUGUAAGAGCGUCCCUUGGCAGCACGUUUACAUGAGGAUCACCCAUGUCU", "values": [{"measurement": "apparent Kd", "setting": "[2]; [9]", "value": 196, "unit": "nM"}, {"measurement": "apparent Kd", "setting": "[2]; [10]", "value": 131, "unit": "nM"}]}
{"sequence": "GCACUACAUGAGGAUCACCCAUGUGCAGAUACCAGAGGUGUAUGCCUCCCUUGGCAGCUGCGUCGCUCUGGCAGCUUGUGGGUUG", "values": [{"measurement": "apparent Kd", "setting": "[2]; [9]", "value": 100, "unit": "nM"}, {"measurement": "apparent Kd", "setting": "[2]; [10]", "value": 153, "unit": "nM"}]}
{"sequence": "CUCGGGUUAUCAGAUACCAGACUAAAAUUUACAUGAGGAUCACCCAUGUAAUGGGUGAUAGUCCCUUGGCAGCUGUUAUGUUUAA", "values": [{"measurement": "apparent Kd", "setting": "[2]; [7]", "value": 62.3, "unit": "nM"}, {"measurement": "apparent Kd", "setting": "[2]; [8]", "value": 119, "unit": "nM"}]}
{"sequence": "UAUAUAUUGAUGGAUACCAGCAGAGAAAACGUUUAUCCUAACAUGAGGAUCACCCAUGUAUGCCCUUGGCAGCUGUUGAUAUAUA", "values": [{"measurement": "apparent Kd", "setting": "[2]; [7]", "value": 22.2, "unit": "nM"}, {"measurement": "apparent Kd", "setting": "[2]; [8]", "value": 32.6, "unit": "nM"}]}
{"sequence": "GAACAUGAGGAUCACCCAUGUUAAACAGAUACCAGUGAUAUAAUACACCCUUGGCAGCUGAAGCUGAAUAAUAAUUCCCUCAAGC", "values": [{"measurement": "apparent Kd", "setting": "[2]; [9]", "value": 12, "unit": "nM"}, {"measurement": "apparent Kd", "setting": "[2]; [10]", "value": 14.3, "unit": "nM"}]}
{"sequence": "UACAUGAGGAUCACCCAUGUAAGGUGAGAUACCAGUGAUAUGCUACACCCUUGGCAGCUCACGGCUGACUAUCAGCACACAUGUA", "values": [{"measurement": "apparent Kd", "setting": "[2]; [9]", "value": 27, "unit": "nM"}, {"measurement": "apparent Kd", "setting": "[2]; [10]", "value": 16.3, "unit": "nM"}]}
